Source: PubChem BioAssay (several laboratories)
Only some compounds are listed: those with a hit (about 2.6% of all), similar ones and a draw of the others.
AHR activator: activates the human aryl hydrocarbon receptor. activation, % at 5 µM. hit rate 2.5% among 320,000. AHR-responsive luciferase reporter cells, luminescence. P35869; in the data active = activation above about 47%;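 note: 0% = vehicle wells and 100% = reference agonist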
proCasp3 act: activates human procaspase-3; AID 463141; hit rate 0.11% among 330,000; activation, % at 8.5 µM; recombinant procaspase-3 D3A, Ac-DEVD-pNA absorbance 405 nm;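 active = activation above the mean of all tested compounds plus 3 SD, cut at about 21% in these data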;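 note: 0% = DMSO alone and 100% = DMSO wells spiked with extra 5 µM PC-3 D3A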
Target sequence (P42574 whole entry D9A/D28A/D175A): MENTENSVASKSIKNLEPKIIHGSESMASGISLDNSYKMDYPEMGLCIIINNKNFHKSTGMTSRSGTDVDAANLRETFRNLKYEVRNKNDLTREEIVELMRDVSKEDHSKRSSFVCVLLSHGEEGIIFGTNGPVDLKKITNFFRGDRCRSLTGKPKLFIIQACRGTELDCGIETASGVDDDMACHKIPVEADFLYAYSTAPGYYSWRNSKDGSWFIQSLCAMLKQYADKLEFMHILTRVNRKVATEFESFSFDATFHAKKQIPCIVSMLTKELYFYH
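Assay system – Procaspase-3 D3A mutant · Benchmarks – DMSO low control, extra-enzyme high control · Technique – 405 nm absorbance of p-nitroaniline, reads at 0 and 120 min · Doses – 8.5 µM nominal · Measure – % activation between DMSO and enzyme-spiked controls · Also added – Ac-DEVD-pNA chromogenic peptide substrate · Schedule – 1 h compound preincubation, 2 h substrate hydrolysis at 25 °C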
procasp7 counter: counter-screen: procaspase-7 (human) activation; hit rate 0.093% among 330,000; activation, % at 8.5 µM; P55210; recombinant procaspase-7, Ac-DEVD-pNA absorbance 405 nm; D23A/D198A/D206A triple mutant, cannot self-cleave; scale: DMSO 0, 5 µM enzyme 100; AID 463210;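 active = percent activation above the screen-wide mean plus 3 SD, cut at about 25% in these data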
Target sequence (P55210 whole entry D23A/D198A/D206A): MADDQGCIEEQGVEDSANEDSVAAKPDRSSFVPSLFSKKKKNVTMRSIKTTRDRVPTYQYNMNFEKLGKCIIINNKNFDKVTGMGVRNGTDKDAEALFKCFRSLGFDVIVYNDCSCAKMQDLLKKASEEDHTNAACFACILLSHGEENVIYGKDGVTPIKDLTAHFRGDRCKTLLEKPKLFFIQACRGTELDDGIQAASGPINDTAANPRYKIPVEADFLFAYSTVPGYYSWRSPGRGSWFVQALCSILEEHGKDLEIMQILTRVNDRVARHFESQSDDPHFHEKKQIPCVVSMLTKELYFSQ
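buffer or medium = Zinc-free HEPES/NaCl buffer, pH 7.4 | material = Procaspase-7 triple mutant (PC-7 D3A) | input = 2 µM procaspase-7 mutant as dispensed | signal = Epi-absorbance of released pNA at 405 nm, two timepoints | timing = 1 h preincubation, 2 h reaction | replicates = singlicate compound testing | evaluation = % activation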
PolyA inh: inhibitors of polyadenylation in S. cerevisiae; S. cerevisiae SKY197-pL101 polyadenylation reporter, beta-gal luminescence; efflux-impaired pdr1/pdr3 knockout yeast; score 100 = 6 SD above DMSO; activity score, % at 12 µM; hit rate 0.02% among 300,000;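 active = lowest replicate activity score at least 50, where 100 means six control SD above control mean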;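 note: yeast exposed to compound for 9 h at 30 °C; higher score means more reporter readthrough which indicates perturbed polyadenylation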
Numbers without * were called inactive; u = inconclusive; x = not tested or not shown.

SMILES	AHR activator	proCasp3 act	procasp7 counter	PolyA inh
N#Cc1ccccc1S(=O)c1ccccc1C(=O)Nc1ccccc1 (stereo not given)	-1.8	9.6	4.6	-5.2
O=C(COc1ccccc1Cl)NCc1nc(-c2ccccc2)no1	47.6*	-6.4	-5.7	-0.7
Cc1nnc(NC(=O)CSc2nnc3c(n2)[nH]c2ccc(Br)cc23)s1	4.9	-3.5	-2.5	7.5
Cc1ccc(NC(=O)c2sc3nc(C)cc(C)c3c2N)cc1	27.4	-5.0	-2.4	-17.7
CC1CCN(C(=O)COC(=O)C23CC4CC(CC(O)(C4)C2)C3)CC1	1.0	3.6	9.2	x
COc1ccc(C(CNC(=O)c2oc3c(Cl)cccc3c2C)N2CCCC2)cc1 (stereo not given)	49.8*	4.8	0.6	-12.0
ClC(Cl)(Cl)c1nc(N/N=C/c2ccncc2)c2ccccc2n1	66.6*	-3.4	2.2	1.9
Cc1nc2nc(SCC(=O)C(C)(C)C)[nH]c2cc1Br	47.4*	-2.8	-6.3	21.4
Cc1ccc(C)c(NC(=S)N2CCC(NC(=O)c3ccco3)CC2)c1	-0.8	-1.4	8.3	-1.9
Cc1cc(C)c2c(N)c(C(=O)Nc3cccc(C)c3C)sc2n1	67.8*	-14.9	-25.1	-6.1
CN1CCN(/N=C/c2c3ccccc3c(Cl)c3ccccc23)CC1	56.5*	-3.8	-6.2	-14.6
CC(=O)Nc1ccc(S(=O)(=O)N(C#N)c2nc(C)cc(C)n2)cc1	5.5	-12.9	-7.5	-4.6
Cc1nc(Nc2ccc(Cl)cc2)c(C#N)c(=O)[nH]1	70.8*	1.5	1.1	-5.4
COc1ccc(CNC(=O)C2CCN(c3nc(OC)nc(OC)n3)CC2)cc1	-1.3	0.9	11.6	12.0
CCC(C)c1ccc(O)c(NC(=O)c2cccnc2)c1 (stereo not given)	60.3*	-6.6	-7.1	u
CC(=O)c1cccc(Nc2nc(-c3sc(N)nc3C)cs2)c1	49.2*	-6.2	-15.3	-5.1
O=C/C(=C\Nc1ccc(Cl)cn1)c1nc2cc(Cl)ccc2o1	51.2*	-35.4	-14.7	1.0
N#C/C(=N\Nc1cccc2ccccc12)c1nnc2n1CCCCC2	54.2*	7.7	2.1	-4.4
CCOC(=O)CC1C(=O)NCCN1C(=O)c1c(Cl)cccc1Cl (stereo not given)	1.3	-3.6	-6.8	18.9
C=CCN(CC=C)C(=O)c1ccc(OC2CCN(C(C)=O)CC2)c(OC)c1	-2.1	7.2	9.6	3.4
O=C(Nc1cccc(-c2csc(Nc3ccc(Cl)cc3)n2)c1)c1cc([N+](=O)[O-])cc(C(F)(F)F)c1	55.9*	2.5	0.0	-7.0
COc1ccccc1/C=C(/CC(=O)NCc1ccc2c(c1)OCO2)c1nc2ccccc2s1	81.0*	-8.1	3.8	-17.1
COCC(=O)/C=C1\Sc2ccccc2N1C	-1.8	1.1	4.4	-14.5
O=C(Oc1ccc(Br)cc1C(=O)/C=C/c1ccccc1F)c1ccco1	56.5*	-2.3	0.3	-21.3
COc1ccc(C(=O)N=c2sccn2C)cc1	39.5	-8.1	2.2	-6.2
SMILES	AHR activator	proCasp3 act	procasp7 counter	PolyA inh
CCOc1ccc(C(=O)NCC(=O)N2CCCC2)cc1	0.8	16.7	0.8	21.0
CS(=O)(=O)N1N=C(c2ccco2)CC1c1ccccc1 (stereo not given)	-1.4	-13.0	-9.4	-8.2
O=C(CSc1nc(-c2ccccc2)ns1)NCC1CCCO1 (stereo not given)	12.7	-5.4	-1.9	-16.0
COc1cccc(OC)c1C(=O)Nc1nc2cc3c(cc2s1)OCO3	54.2*	4.5	2.1	-8.9
CC(OC(=O)c1ccccc1C(=O)N(C)c1ccccc1)C(=O)Nc1ccc(C(N)=O)cc1 (stereo not given)	4.6	-15.8	0.7	36.7
COc1ccc(-c2[nH]ncc2N=Nc2ccccc2)cc1	12.6	-0.7	-14.1	-43.7
CN(C)c1ccc(N=Nc2ccccc2Br)cc1	53.3*	-4.1	10.0	-35.9
O=C(CSC1=NNC(c2ccccn2)S1)Nc1ccc(C(F)(F)F)cc1 (stereo not given)	53.3*	-18.1	-32.5	-7.6
Cc1cc(N2CCN(c3ccc(F)cc3)CC2)nc2cc(O)ccc12	97.5*	9.6	8.6	-18.5
COCc1ccc(C(=O)N2CCCCC2C(=O)Nc2ccc(-n3nc(C)cc3C)cc2)o1 (stereo not given)	2.5	6.3	9.1	8.9
NC(=O)N=Nc1c(O)[nH]c2c(Br)cc(Br)cc12	50.3*	6.8	13.9	-1.3
COc1ccccc1C(=O)Nc1ccnn1C1CCN(C/C=C/c2ccc(F)cc2)CC1	-7.0	6.0	9.0	27.7
Oc1ccc(-c2nc3ccccn3c2NCc2ccc3c(c2)OCO3)cc1	70.7*	-10.3	-14.9	x
O=C(N/N=C/c1ccncc1)c1cccs1	13.0	-2.9	-15.2	3.9
CNC(=O)c1cc(S(=O)(=O)N2CC(C)OC(C)C2)ccc1N1CCCCC1 (stereo not given)	x	x	x	-7.0
CC[C@@H](C)[C@H](N)C(=O)NC[C@H]1O[C@@H](n2cnc3c(N)ncnc32)[C@H](O)[C@@H]1O	x	-3.8	3.5	x
Cc1c(N2C(=O)c3cccc4cccc(c34)C2=O)c(=O)n(-c2ccccc2)n1C	2.1	-7.1	2.5	3.7
CCn1c2ccccc2c2nnc(SCc3ccccc3)nc21	62.7*	9.6	7.5	12.8
Cc1cc(NC(=O)COc2ccc(C(C)(C)C)cc2)no1	x	x	x	-9.2
CCOC(=O)c1cccc(NC(=O)COC)c1	0.6	-0.5	8.8	3.7
Cc1ccc(N=C2NC(=O)/C(=C\c3ccco3)S2)cc1	19.6	3.1	3.8	-2.0
Cc1noc(NS(=O)(=O)c2ccc(NC(=O)C(F)(F)C(F)(F)C(F)(F)F)cc2)c1C	1.3	-3.4	2.3	-7.5
COc1ccc(OC)c(/C=C/c2nc3ccccc3[nH]c2=O)c1	59.8*	-13.4	-4.8	17.1
COc1ccccc1CCNC(=O)c1ccc(Br)s1	-4.4	-8.6	7.2	14.3
CCOc1ccc(CNCCN2CCCC2)cc1	1.2	-1.9	-0.2	15.3
SMILES	AHR activator	proCasp3 act	procasp7 counter	PolyA inh
COc1ccc(CCNc2oc(-c3ccccc3OC)nc2C#N)cc1	13.9	4.2	-9.6	-16.5
COc1ccc([N+](=O)[O-])cc1/C=N/NC(=O)CNC(=O)C(c1ccccc1)c1ccccc1	4.1	-7.1	14.1	4.5
CN1CCN(C(=O)/C(=C/c2cn(C)c3ccccc23)NC(=O)c2ccccc2)CC1	50.2*	8.6	-0.1	1.3
CCc1ccc2c(c1)[C@H]1OCC[C@H]1[C@@H](c1cccs1)N2	78.4*	5.5	-0.1	-17.7
O=C(CCc1ccc(S(=O)(=O)N2CCOCC2)cc1)OCC(=O)c1ccccc1	-0.2	0.0	6.2	x
CN(C)S(=O)(=O)n1cc(/C=C(\NC(=O)c2ccccc2)C(=O)N2CCCC2)c2ccccc21	4.5	1.5	7.7	-4.3
COc1cc(/C=N/Nc2nc(Nc3ccc(C)cc3)nc(-n3nc(C)cc3C)n2)cc(OC)c1OC	33.0	-0.6	-4.9	7.0
COc1ccc(-c2[nH]ncc2N=Nc2cc(C)cc(C)c2)cc1	66.5*	-3.4	8.3	-8.0
COc1ccccc1N1CCN(C(=O)CCc2nnc3ccc(N4CCC(C)CC4)nn23)CC1	0.2	7.0	10.8	13.8
